According to ChEMBL document CHEMBL4765424 (Eur J Med Chem, 2020):

Tests used:
[1] = tested on: Severe acute respiratory syndrome coronavirus 2; assay: Inhibition of SARS CoV2 C-terminal His6-tagged 3CL protease expressed in Escherichia coli BL21 DE3 at 50 uM using Thr-Ser-Ala-Val-Leu-Gln-pNA as substrate preincubated for 30 mins followed by substrate addition and measured for 20 mins by colorimetric method relative to control; settings: time 50.0 min
In short: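 Recombinant SARS-CoV-2 3CLpro comes from a synthetic full-length gene expressed in E. coli and purified. The enzyme was preincubated with compound for 30 min at room temperature in 40 mM PBS, 100 mM NaCl, 1 mM EDTA, 0.1% Triton, pH 7.3. TSAVLQ-pNA was then added to 200 μM final. A390 was read every 30 s for 20 min. Line 1 is percent inhibition at 50 μM. IC50s were fitted with a Hill1 function.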

[2] = Inhibition of SARS CoV2 C-terminal His6-tagged 3CL protease expressed in Escherichia coli BL21 DE3 using Thr-Ser-Ala-Val-Leu-Gln-pNA as substrate preincubated for 30 mins followed by substrate addition and measured for 20 mins by colorimetric method; design: species or system Severe acute respiratory syndrome coronavirus 2

CCCCN1C(=O)C(=O)c2cc(C(=O)O)ccc21
inhibition [1]: < 25%

CN1C(=O)C(=O)c2cc(I)ccc21
inhibition [1]: 25%

COC(=O)c1ccc2c(c1)C(=O)C(=O)N2CN1CCOCC1
inhibition [1]: 32%

O=C1C(=O)N(CN2CCOCC2)c2ccc(Cl)cc21
inhibition [1]: < 25%

O=C1C(=O)N(CN2CCOCC2)c2ccc([N+](=O)[O-])cc21
inhibition [1]: < 25%

CCCCN1C(=O)C(=O)c2cc(C(=O)OC)ccc21
inhibition [1]: 42%

CN1C(=O)C(=O)c2cc(C(=O)O)ccc21
inhibition [1]: < 25%

CCCCN1C(=O)C(=O)c2cc(C(=O)ON3C(=O)CCC3=O)ccc21
inhibition [1]: 47%

O=C1C(=O)N(CO)c2ccccc21
inhibition [1]: < 25%

O=C1C(=O)N(CN2CCOCC2)c2ccc(F)cc21
inhibition [1]: < 25%

COC(=O)c1ccc2c(c1)C(=O)C(=O)N2C
inhibition [1]: 53%

NC(=O)Cc1ccc2c(c1)C(=O)C(=O)N2Cc1ccc2ccccc2c1
IC50 [2]: 39.2 µM

CCCCN1C(=O)C(=O)c2cc(C(N)=O)ccc21
IC50 [2]: 17.8 µM

O=C(O)c1ccc2c(c1)C(=O)C(=O)N2Cc1ccc2ccccc2c1
inhibition [1]: 32%

CCCN1C(=O)C(=O)c2cc(C(=O)O)ccc21
inhibition [1]: < 25%

O=C(ON1C(=O)CCC1=O)c1ccc2c(c1)C(=O)C(=O)N2Cc1ccccc1
IC50 [2]: 15.5 µM

CCCN1C(=O)C(=O)c2cc(I)ccc21
inhibition [1]: 51%

NC(=O)c1ccc2c(c1)C(=O)C(=O)N2Cc1ccc2ccccc2c1
IC50 [2]: 0.045 µM

CCCN1C(=O)C(=O)c2cc(C(=O)OC)ccc21
inhibition [1]: 53%

NC(=O)c1ccc2c(c1)C(=O)C(=O)N2Cc1ccc2cc(-c3ccccc3)ccc2c1
IC50 [2]: 24.9 µM

COC(=O)c1ccc2c(c1)C(=O)C(=O)N2Cc1ccccc1
inhibition [1]: 45%

CCCCN1C(=O)C(=O)c2cc(I)ccc21
IC50 [2]: 41.8 µM

O=C1C(=O)N(CN2CCCCC2)c2ccc(F)cc21
inhibition [1]: < 25%

O=C1C(=O)N(CN2CCOCC2)c2ccccc21
inhibition [1]: < 25%

NC(=O)c1ccc2c(c1)C(=O)C(=O)N2Cc1cc2ccccc2s1
IC50 [2]: 0.053 µM

O=C(O)c1ccc2c(c1)C(=O)C(=O)N2Cc1ccccc1
inhibition [1]: < 25%

NC(=O)c1ccc2c(c1)C(=O)C(=O)N2Cc1ccc2cc(Br)ccc2c1
IC50 [2]: 0.047 µM

CN1C(=O)C(=O)c2cc(C(=O)ON3C(=O)CCC3=O)ccc21
inhibition [1]: 45%

CCCN1C(=O)C(=O)c2cc(C(N)=O)ccc21
IC50 [2]: 10.2 µM
